In publication PMC7641749 (Nucleic Acids Research, 2020):

B1: DGΔ96–115: 96–115 aa of DGCR8 was removed (protein)
chain: METDESPSPLPCGPAGEAVMESRARPFQALPREQSPPPPLQTSSGAEVMDVGSGGDGQSELPAEDPFNFYGASLLSKGSFSKGRLLIDPNCSGHSKDVKISVSFTESCRSKDRKVLYTGAERDVRAECGLLLSPVSGDVHACPFGGSVGDGVGIGGESADKKDEENELDQEKRVEYAVLDELEDFTDNLELDEEGAGGFTAKAIVQRDRVDEEALNFPYEDDFDNDVDALLEEGLCAPKKRRTEEKYGGDSDHPSDGETSVQPMMTKIKTVLKSRGRPPTEPLPDGWIMTFHNSGVPVYLHRESRVVTWSRPYFLGTGSIRKHDPPLSSIPCLHYKKMKDNEEREQSSDLTPSGDVSPVKPLSRSAELEFPLDEPDSMGADPGPPDEKDPLGAEAAPGALGQVKAKVEVCKDESVDLEEFRSYLEKRFDFEQVTVKKFRTWAERRQFNREMKRKQAESERPILPANQKLITLSVQDAPTKKEFVINPNGKSEVCILHEYMQRVLKVRPVYNFFECENPSEPFGASVTIDGVTYGSGTASSKKLAKNKAARATLEILIPDFVKQTSEEKPKDSEELEYFNHISIEDSRVYELTSKAGLLSPYQILHECLKRNHGMGDTSIKFEVVPGKNQKSEYVMACGKHTVRGWCKNKRVGKQLASQKILQLLHPHVKNWGSLLRMYGRESSKMVKQETSDKSVIELQQYAKKNKPNLHILSKLQEEMKRLAEEREETRKKPKMSIVASAQPGGEPLCTVDV
B2: Deletion of the N-terminus of DGCR8 (1–275 aa): DGCR8 with deletion of 1–275 aa (protein, UniProt Q8WYQ5 276-773, looked up, fragment)
chain: DGETSVQPMMTKIKTVLKSRGRPPTEPLPDGWIMTFHNSGVPVYLHRESRVVTWSRPYFLGTGSIRKHDPPLSSIPCLHYKKMKDNEEREQSSDLTPSGDVSPVKPLSRSAELEFPLDEPDSMGADPGPPDEKDPLGAEAAPGALGQVKAKVEVCKDESVDLEEFRSYLEKRFDFEQVTVKKFRTWAERRQFNREMKRKQAESERPILPANQKLITLSVQDAPTKKEFVINPNGKSEVCILHEYMQRVLKVRPVYNFFECENPSEPFGASVTIDGVTYGSGTASSKKLAKNKAARATLEILIPDFVKQTSEEKPKDSEELEYFNHISIEDSRVYELTSKAGLLSPYQILHECLKRNHGMGDTSIKFEVVPGKNQKSEYVMACGKHTVRGWCKNKRVGKQLASQKILQLLHPHVKNWGSLLRMYGRESSKMVKQETSDKSVIELQQYAKKNKPNLHILSKLQEEMKRLAEEREETRKKPKMSIVASAQPGGEPLCTVDV
B3: DG115–773: 1–114 aa of DGCR8 was deleted (protein)
chain: LKDVKISVSFTESCRSKDRKVLYTGAERDVRAECGLLLSPVSGDVHACPFGGSVGDGVGIGGESADKKDEENELDQEKRVEYAVLDELEDFTDNLELDEEGAGGFTAKAIVQRDRVDEEALNFPYEDDFDNDVDALLEEGLCAPKKRRTEEKYGGDSDHPSDGETSVQPMMTKIKTVLKSRGRPPTEPLPDGWIMTFHNSGVPVYLHRESRVVTWSRPYFLGTGSIRKHDPPLSSIPCLHYKKMKDNEEREQSSDLTPSGDVSPVKPLSRSAELEFPLDEPDSMGADPGPPDEKDPLGAEAAPGALGQVKAKVEVCKDESVDLEEFRSYLEKRFDFEQVTVKKFRTWAERRQFNREMKRKQAESERPILPANQKLITLSVQDAPTKKEFVINPNGKSEVCILHEYMQRVLKVRPVYNFFECENPSEPFGASVTIDGVTYGSGTASSKKLAKNKAARATLEILIPDFVKQTSEEKPKDSEELEYFNHISIEDSRVYELTSKAGLLSPYQILHECLKRNHGMGDTSIKFEVVPGKNQKSEYVMACGKHTVRGWCKNKRVGKQLASQKILQLLHPHVKNWGSLLRMYGRESSKMVKQETSDKSVIELQQYAKKNKPNLHILSKLQEEMKRLAEEREETRKKPKMSIVASAQPGGEPLCTVDV
B4: DG_Ala mut: V105A/F108A/L112A/L114A/L115A (protein)
chain: METDESPSPLPCGPAGEAVMESRARPFQALPREQSPPPPLQTSSGAEVMDVGSGGDGQSELPAEDPFNFYGASLLSKGSFSKGRLLIDPNCSGHSPRTARHAPAARKASPDAKAAKDVKISVSFTESCRSKDRKVLYTGAERDVRAECGLLLSPVSGDVHACPFGGSVGDGVGIGGESADKKDEENELDQEKRVEYAVLDELEDFTDNLELDEEGAGGFTAKAIVQRDRVDEEALNFPYEDDFDNDVDALLEEGLCAPKKRRTEEKYGGDSDHPSDGETSVQPMMTKIKTVLKSRGRPPTEPLPDGWIMTFHNSGVPVYLHRESRVVTWSRPYFLGTGSIRKHDPPLSSIPCLHYKKMKDNEEREQSSDLTPSGDVSPVKPLSRSAELEFPLDEPDSMGADPGPPDEKDPLGAEAAPGALGQVKAKVEVCKDESVDLEEFRSYLEKRFDFEQVTVKKFRTWAERRQFNREMKRKQAESERPILPANQKLITLSVQDAPTKKEFVINPNGKSEVCILHEYMQRVLKVRPVYNFFECENPSEPFGASVTIDGVTYGSGTASSKKLAKNKAARATLEILIPDFVKQTSEEKPKDSEELEYFNHISIEDSRVYELTSKAGLLSPYQILHECLKRNHGMGDTSIKFEVVPGKNQKSEYVMACGKHTVRGWCKNKRVGKQLASQKILQLLHPHVKNWGSLLRMYGRESSKMVKQETSDKSVIELQQYAKKNKPNLHILSKLQEEMKRLAEEREETRKKPKMSIVASAQPGGEPLCTVDV

System: ERH
Test: Co-immunoprecipitation and Western blot of DGCR8 mutants and fragments with ERH
Format: binding, human
Details: co-IP / Western blot, overexpressed DGCR8 mutants, HEK293E, RNase A
Procedure, shortened: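 HEK293E cells at 50% confluence were transfected with 5 μg total of Flag-, HA- or myc-tagged plasmids using branched/linear PEI (1:1) and harvested after 2 days. Anti-Flag, anti-HA or protein G-bound anti-myc beads were incubated with lysate 1–2 h at 4°C, washed three times and eluted in SDS buffer for western blot.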

Row | Molecule | interaction with ERH
1 | B1 | could not pull down ERH
2 | B2 | abrogated the interaction
3 | B3 | could not pull down ERH
4 | B4 | impaired in ERH binding
